pIC50: −log10 of the molar value. Activity calls are given as the source filed them. The rule behind the calls is not given here.
What was measured:
[1] = system: BT-549; assay: Growth inhibition of human BT549 cells incubated for 48 hrs by sulforhodamine B assay; assay type: functional; conditions: BT-549, 48 h
[2] = system: NCI-H226; assay: Growth inhibition of human NCI-H226 cells incubated for 48 hrs by sulforhodamine B assay; assay type: functional; conditions: NCI-H226, 48 h
[3] = system: MCF7; assay: Growth inhibition of human MCF7 cells incubated for 48 hrs by sulforhodamine B assay; assay type: functional; conditions: MCF7, 48 h
[4] = system: HCT-116; assay: Growth inhibition of human HCT116 cells incubated for 48 hrs by sulforhodamine B assay; assay type: functional; conditions: HCT-116, 48 h
[5] = system: OVCAR-8; assay: Growth inhibition of human OVCAR8 cells incubated for 48 hrs by sulforhodamine B assay; assay type: functional; conditions: OVCAR-8, 48 h
[6] = system: NCI-H322M; assay: Growth inhibition of human NCI-H322M cells incubated for 48 hrs by sulforhodamine B assay; assay type: functional
[7] = system: SR; assay: Growth inhibition of human SR cells incubated for 48 hrs by sulforhodamine B assay; assay type: functional
[8] = system: A-431; assay: Cytotoxicity against human A431 cells; assay type: functional, cell-based
[9] = system: SK-OV-3; assay: Growth inhibition of human SKOV3 cells incubated for 48 hrs by sulforhodamine B assay; assay type: functional; conditions: SK-OV-3, 48 h
[10] = organism: Bos taurus; assay: Displacement of [3H]colchicine from bovine brain tubulin at 1 uM measured after 10 mins by liquid scintillation counting method relative to control
[11] = system: SNB-75; assay: Growth inhibition of human SNB75 cells incubated for 48 hrs by sulforhodamine B assay; assay type: functional; conditions: SNB-75, 48 h
[12] = system: HOP-92; assay: Growth inhibition of human HOP92 cells incubated for 48 hrs by sulforhodamine B assay; assay type: functional; conditions: HOP-92, 48 h
[13] = system: MDA-MB-435; assay: Growth inhibition of human MDA-MB-435 cells incubated for 48 hrs by sulforhodamine B assay; assay type: functional; conditions: MDA-MB-435, 48 h
[14] = system: NCI-H460; assay: Growth inhibition of human NCI-H460 cells incubated for 48 hrs by sulforhodamine B assay; assay type: functional; conditions: NCI-H460, 48 h
[15] = system: 786-0; assay: Growth inhibition of human 786-0 cells incubated for 48 hrs by sulforhodamine B assay; assay type: functional; conditions: 786-0, 48 h
[16] = system: Mus musculus; assay: Toxicity in Balb/cJ mouse implanted with luciferase/GFP-tagged mouse 4T1 cells assessed as body weight change at 50 mg/kg, ip administered three times weekly measured at day 40 post dose; assay type: organism-based; conditions: in vivo
[17] = system: MDA-MB-468; assay: Growth inhibition of human MDA-MB-468 cells incubated for 48 hrs by sulforhodamine B assay; assay type: functional; conditions: MDA-MB-468, 48 h
[18] = system: PC-3; assay: Growth inhibition of human PC3 cells incubated for 48 hrs by sulforhodamine B assay; assay type: functional; conditions: PC-3, 48 h
[19] = system: SN12C; assay: Growth inhibition of human SN12C cells incubated for 48 hrs by sulforhodamine B assay; assay type: functional
[20] = system: CCRF-CEM; assay: Growth inhibition of human CCRF-CEM cells incubated for 48 hrs by sulforhodamine B assay; assay type: functional
[21] = system: Hs-578T; assay: Growth inhibition of human Hs578T cells incubated for 48 hrs by sulforhodamine B assay; assay type: functional
[22] = system: HOP-62; assay: Growth inhibition of human HOP62 cells incubated for 48 hrs by sulforhodamine B assay; assay type: functional; conditions: HOP-62, 48 h
[23] = system: IGROV-1; assay: Growth inhibition of human IGROV1 cells incubated for 48 hrs by sulforhodamine B assay; assay type: functional; conditions: IGROV-1, 48 h
[24] = system: COLO 205; assay: Growth inhibition of human COLO205 cells incubated for 48 hrs by sulforhodamine B assay; assay type: functional; conditions: COLO 205, 48 h
[25] = system: NCI-H23; assay: Growth inhibition of human NCI-H23 cells incubated for 48 hrs by sulforhodamine B assay; assay type: functional; conditions: NCI-H23, 48 h
[26] = system: RXF 393; assay: Growth inhibition of human RXF393 cells incubated for 48 hrs by sulforhodamine B assay; assay type: functional; conditions: RXF 393, 48 h
[27] = system: U-251; assay: Growth inhibition of human U251 cells incubated for 48 hrs by sulforhodamine B assay; assay type: functional; conditions: U-251, 48 h
[28] = system: A498; assay: Growth inhibition of human A498 cells incubated for 48 hrs by sulforhodamine B assay; assay type: functional; conditions: A498, 48 h
[29] = system: HL-60(TB); assay: Growth inhibition of human HL-60(TB) cells incubated for 48 hrs by sulforhodamine B assay; assay type: functional; conditions: HL-60, 48 h
[30] = Solubility of the compound in water; assay type: physicochemical; conditions: buffer
[31] = system: SK-MEL-28; assay: Growth inhibition of human SK-MEL-28 cells incubated for 48 hrs by sulforhodamine B assay; assay type: functional; conditions: SK-MEL-28, 48 h
[32] = system: UACC-257; assay: Growth inhibition of human UACC257 cells incubated for 48 hrs by sulforhodamine B assay; assay type: functional; conditions: UACC-257, 48 h
[33] = system: UO-31; assay: Growth inhibition of human UO31 cells incubated for 48 hrs by sulforhodamine B assay; assay type: functional; conditions: UO-31, 48 h
[34] = system: LOX IMVI; assay: Growth inhibition of human LOXIMVI cells incubated for 48 hrs by sulforhodamine B assay; assay type: functional
[35] = system: MDA-MB-231; assay: Growth inhibition of human MDA-MB-231 cells incubated for 48 hrs by sulforhodamine B assay; assay type: functional; conditions: MDA-MB-231, 48 h
[36] = system: MOLT-4; assay: Growth inhibition of human MOLT4 cells incubated for 48 hrs by sulforhodamine B assay; assay type: functional; conditions: MOLT-4, 48 h
[37] = system: SF-268; assay: Growth inhibition of human SF268 cells incubated for 48 hrs by sulforhodamine B assay; assay type: functional; conditions: SF-268, 48 h
[38] = organism: Bos taurus; assay: Displacement of [3H]colchicine from bovine brain tubulin at 5 uM measured after 10 mins by liquid scintillation counting method relative to control
[39] = system: Malme-3M; assay: Growth inhibition of human MALME-3M cells incubated for 48 hrs by sulforhodamine B assay; assay type: functional
[40] = system: KM12; assay: Growth inhibition of human KM12 cells incubated for 48 hrs by sulforhodamine B assay; assay type: functional; conditions: KM12, 48 h
[41] = system: 4T1; assay: Antitumor activity against luciferase/GFP-tagged mouse 4T1 cells implanted in Balb/CJ mouse assessed as reduction in primary tumor growth at 50 mg/kg, ip administered three times in a week; assay type: functional, organism-based
[42] = system: SK-MEL-2; assay: Growth inhibition of human SK-MEL-2 cells incubated for 48 hrs by sulforhodamine B assay; assay type: functional; conditions: SK-MEL-2, 48 h
[43] = system: Chorioallantoic membrane; assay: Antiangiogenic activity in Leghorn chicken egg chorioallantoic membrane assessed as inhibition of human VEGF-165/bFGF-induced blood vessels formation measured after 40 hrs by microscopic method; assay type: functional, tissue-based; conditions: Gallus gallus
[44] = system: RPMI-8226; assay: Growth inhibition of human RPMI8226 cells incubated for 48 hrs by sulforhodamine B assay; assay type: functional; conditions: RPMI-8226, 48 h
[45] = system: Mus musculus; assay: Toxicity in Balb/cJ mouse assessed as body weight loss administered three times weekly measured every 2 days during compound dosing; conditions: in vivo, 48 h
Outline: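 Female BALB/cJ mice, 8 weeks old, bearing orthotopic 4T1-Luc2-GFP allografts (7,500 cells implanted in mammary fat pad #4). Dosing began one week after implantation: intraperitoneal, three times weekly, in 5% Pharmasolve plus 5% Solutol HS in normal saline. Body weight reported as percent change at day 40 versus starting weight, with n = 9–10 and one-way ANOVA against untreated controls.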

With COc1ccc(N(C)c2nc(C)nc3c(Cc4ccccc4)cn(C)c23)cc1.Cl the GI50 [1] was 48.2 nM, the GI50 [2] was 304 nM and the GI50 [3] was 33.3 nM. The GI50 [4] was 35 nM, the GI50 [5] was 49.1 nM and the GI50 [6] was 73.6 nM. The GI50 [7] was 33.8 nM, the pIC50 [8] was 5.92 and the GI50 [9] was 45.4 nM. For the same compound, the inhibition [10] was 73%, the GI50 [11] was 27.8 nM and the GI50 [12] was 47.1 nM. The GI50 [13] was 21.4 nM, the GI50 [14] was 38.7 nM and the GI50 [15] was 93.2 nM. The Activity [16] was “Non-Toxic”, the GI50 [17] was 30.1 nM and the GI50 [18] was 49.6 nM. The GI50 [19] was 88.7 nM, the GI50 [20] was 33.5 nM and the GI50 [21] was 62.3 nM. The GI50 [22] was 47.8 nM, the GI50 [23] was 95.8 nM and the GI50 [24] was 26.3 nM. The GI50 [25] was 45.8 nM, the GI50 [26] was 25.4 nM and the GI50 [27] was 44.3 nM. The GI50 [28] was 20.2 nM, the GI50 [29] was 26.8 nM and the solubility [30] was “Soluble”. For the same compound, the GI50 [31] was 48.7 nM, the GI50 [32] was 78.2 nM and the GI50 [33] was 209 nM. For the same compound, the GI50 [34] was 58.8 nM, the GI50 [35] was 63.7 nM and the GI50 [36] was 50.8 nM. For the same compound, the GI50 [37] was 350 nM, the inhibition [38] was 92% and the GI50 [39] was 17.7 nM. The GI50 [40] was 44.5 nM, the Activity [41] was “Active” and the GI50 [42] was 28.6 nM. For the same compound, the pIC50 [43] was 5.66, the GI50 [44] was 36.9 nM and the MTD [45] was 50 mg/kg.

From ChEMBL document CHEMBL3997769, “Discovery and preclinical evaluation of 7-benzyl-N-(substituted)-pyrrolo[3,2-d]pyrimidin-4-amines as single agents with microtubule targeting effects along with triple-acting angiokinase inhibition as antitumor agents” (Bioorg Med Chem, 2017)
